Assay results reported in ChEMBL document CHEMBL1123371, “5-HT1 and 5-HT2 binding characteristics of some quipazine analogues” (J Med Chem, 1986).
Activity calls are given as the source filed them. The rule behind the calls is not given here.

Tests used:
[1] = Displacement of [3H]5-HT from 5-hydroxytryptamine 1 receptor of rat cortical membrane homogenates
[2] = biological target: Serotonin 2 (5-HT2) receptor (Rattus norvegicus, UniProt P30994+P08909+P14842); experiment: Displacement of [3H]ketanserin from 5-hydroxytryptamine 2 receptor of rat cortical membrane homogenates
Rattus norvegicus [3] = experiment: Compound was evaluated in stimulus generalization test using animals trained to discriminate TFMPP from saline, and the mean responses per min at dose of 0.5 mg/kg; format: functional
Summary of the method: (§1)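 Male Sprague-Dawley rats (n = 6) trained to discriminate 0.5 mg/kg TFMPP HCl from saline on a two-lever operant task, VI 15-s food reward. Challenge doses were given ip in random order 15 min before a 2.5-min extinction test, with at least three training sessions between tests. Fewer than five total responses was scored as disruption.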

Rattus norvegicus [4] = experiment: Compound was evaluated in stimulus generalization test using animals trained to discriminate TFMPP from saline, and the drug appropriate responding at dose of 0.5 mg/kg; format: functional; summary of the method: as §1
Rattus norvegicus [5] = experiment: Stimulus generalization studies in TFMPP trained animals and the number of animals responding /number to receive dose of drug was determined at dose of 0.5 mg/kg; 6/6; format: functional; summary of the method: as §1
Rattus norvegicus [6] = experiment: Compound was evaluated in stimulus generalization test using animals trained to discriminate DOM from saline, and the drug appropriate responding at dose of 0.3 mg/kg; Not responding; format: functional, organism-based; parameters: dose 0.3 mg/kg
Summary of the method: (§2)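 Male Sprague-Dawley rats (n = 10) trained to discriminate 1.0 mg/kg DOM HCl from saline on a two-lever operant task, VI 15-s food reinforcement. Test doses were given ip in random order, 15 min pre-session, with at least three training sessions between tests. Responding was scored in a 2.5-min extinction session. Rats with fewer than five total responses were counted as disrupted.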

Rattus norvegicus [7] = experiment: Compound was evaluated in stimulus generalization test using animals trained to discriminate DOM from saline, and the drug appropriate responding at dose of 2.0 mg/kg; Not responding; format: functional, organism-based; parameters: dose 2 mg/kg; summary of the method: as §2
Rattus norvegicus [8] = experiment: Compound was evaluated in stimulus generalization test using animals trained to discriminate DOM from saline, and the mean responses per min at dose of 0.1 mg/kg; format: functional; summary of the method: as §2
Rattus norvegicus [9] = experiment: Compound was evaluated in stimulus generalization test using animals trained to discriminate DOM from saline, and the drug appropriate responding at dose of 0.05 mg/kg; format: functional; summary of the method: as §2
Rattus norvegicus [10] = experiment: Compound was evaluated in stimulus generalization test using animals trained to discriminate DOM from saline, and the drug appropriate responding at dose of 0.1 mg/kg; format: functional; summary of the method: as §2
Rattus norvegicus [11] = experiment: Compound was evaluated in stimulus generalization test using animals trained to discriminate DOM from saline, and the mean responses per min at dose of 0.05 mg/kg; format: functional; summary of the method: as §2
Rattus norvegicus [12] = experiment: Compound was evaluated in stimulus generalization test using animals trained to discriminate DOM from saline, and the drug appropriate responding at dose of 0.5 mg/kg; Not responding; format: functional, organism-based; parameters: dose 0.5 mg/kg; summary of the method: as §2

| SMILES | Ki [1] [nM] | Ki [2] [nM] | other results |
| --- | --- | --- | --- |
| COc1cccc2ccc(N3CCCCC3)nc12 | 33000 | 71000 |  |
| c1ccc2nc(N3CCCCC3)ccc2c1 | > 100000 | > 150000 |  |
| NC1CCc2ccccc2C1 (centres undefined) | 380 | 11100 |  |
| Nc1cnc2ccccc2c1 | 56000 | > 300000 |  |
| FC(F)(F)c1cccc(N2CCNCC2)c1 |  |  | Mean response/min (Rattus norvegicus [3]): 18.2; Drug responding (Rattus norvegicus [4]): 92%; Activity (Rattus norvegicus [5]): 6 |
| COc1cccc2ccc(N3CCN(C)CC3)nc12 | 1900 | 1200 |  |
| COc1cccc2ccc(N3CCNCC3)nc12 | 415 | 310 |  |
| c1ccc(N2CCNCC2)cc1 [PHENYLPIPERAZINE] | 135 | 2100 | Drug responding (Rattus norvegicus [6]): inactive; Drug responding (Rattus norvegicus [7]): inactive; Mean response/min (Rattus norvegicus [8]): 11.9; Drug responding (Rattus norvegicus [9]): 7%; Drug responding (Rattus norvegicus [10]): 8%; Mean response/min (Rattus norvegicus [11]): 13.1; Drug responding (Rattus norvegicus [12]): inactive |
